Reference: the EternaBench riboswitch data

Assays:
MS2 coat protein [1] = experiment: apparent Kd, MS2 coat protein; higher = weaker binding; RNA-MaP array; theophylline 2 mM where present
In short: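 Stalled E. coli RNA polymerase produced the designs on Illumina sequencing-chip clusters. SNAP-549-labelled MS2 coat protein was added from 0.7 or 1.5 nM, doubling to 3 µM, without and then with constant ligand, in 100 mM Tris-HCl pH 7.5, 80 mM KCl, 4 mM MgCl2, BSA, DTT, yeast tRNA and Tween-20. The apparent Kd is the median of filtered per-cluster fits of green signal normalised to red-channel RNA signal and control-cluster median Fmax.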

MS2 coat protein [2] = experiment: apparent Kd, MS2 coat protein; higher = weaker binding; RNA-MaP array
In short: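 Fluorescently labeled MS2 coat protein, from 1.5 nM to 3 μM, was incubated at room temperature with designed RNAs transcribed on an Illumina sequencing chip from sequenced DNA templates. Times ran from 0.8–1.5 h at the lowest concentrations to 10–20 min at the highest, in Tris-HCl pH 7.5 buffer with KCl, MgCl2, BSA, DTT, tRNA and Tween20, with or without input ligand. Each apparent Kd is the median of per-cluster binding-curve fits, and designs with fewer than 10 measured clusters were excluded.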

[3] = designed as: OFF switch for theophylline, no ligand
[4] = ligand present: theophylline, designed as: OFF switch for theophylline
[5] = designed as: ON switch for theophylline, no ligand
[6] = ligand present: theophylline, designed as: ON switch for theophylline
[7] = designed as: ON switch for flavin mononucleotide, no ligand
[8] = ligand present: flavin mononucleotide, designed as: ON switch for flavin mononucleotide
[9] = designed as: OFF switch for flavin mononucleotide, no ligand
[10] = ligand present: flavin mononucleotide, designed as: OFF switch for flavin mononucleotide
[11] = designed as: OFF switch for tryptophan, no ligand
[12] = ligand present: tryptophan, designed as: OFF switch for tryptophan

AAACAUUGCUGCGAUACCAGACAUGAGGAUCACCCAUGUACCAAGGUAAGAAAAUAACAUGUCCCUUGGCAGCGCAGCAAUGAAA
apparent Kd (MS2 coat protein [1]; [3]): 16.4 nM | apparent Kd (MS2 coat protein [1]; [4]): 418 nM

UGUUUGGUGCGCGAGUGUUGGAUAAUUGAUACCAGUGUAGAAGAGCGCCCUUGGCAGCGAAUCCUAACAUGAGGAUCACCCAUGU
apparent Kd (MS2 coat protein [1]; [5]): 40 nM | apparent Kd (MS2 coat protein [1]; [6]): 57.3 nM

AGAUAACAUGGUUUAAUAAGAUAAACUGAUACCAGUGUAUAUAAUCACCCUUGGCAGCAGCAACAUGAGGAUCACCCAUGUAAUA
apparent Kd (MS2 coat protein [1]; [5]): 17 nM | apparent Kd (MS2 coat protein [1]; [6]): 21.6 nM

AAAGGCGGGCAGGAUACCAGCGCUAACAUGAGGAUCACCCAUGUACAAAUAAUAACAUGGUGCCCUUGGCAGCCUGGGCGUCUGC
apparent Kd (MS2 coat protein [1]; [5]): 56 nM | apparent Kd (MS2 coat protein [1]; [6]): 285 nM

AAGGUGAUCCUCGAUACCAGCUCAACAUGAGGAUCACCCAUGUAAGCCUGGAAACAGGCGAGCCCUUGGCAGCGAGUUACAUCAA
apparent Kd (MS2 coat protein [1]; [5]): 62.1 nM | apparent Kd (MS2 coat protein [1]; [6]): 17.8 nM

AGACAUGAGGAUCACCCAUGUAGUAUGGAUACCAGAUGUAGAUUAGUCCCUUGGCAGCUGUGGUGAAGUGAUGCAUUGCUCCUAG
apparent Kd (MS2 coat protein [1]; [3]): 23.4 nM | apparent Kd (MS2 coat protein [1]; [4]): 25.9 nM

AGCCCUGUGCUAGAUACCAGCUACAUGAGGAUCACCCAUGUGCGUCAGAAAUGACUGUGUAGCCCUUGGCAGCUACUCGCAUGUA
apparent Kd (MS2 coat protein [1]; [3]): 14.5 nM | apparent Kd (MS2 coat protein [1]; [4]): 26 nM

AGCGACAUGCAUGAUACCAGCUACAUGAGGAUCACCCAUGUACGUCAGUAAUGACUGUGUAGCCCUUGGCAGCAUAAAGCAUGUC
apparent Kd (MS2 coat protein [1]; [3]): 28.8 nM | apparent Kd (MS2 coat protein [1]; [4]): 56.7 nM

ACGAACUGUAGUGAUACCAGACGUACAUGAGGAUCACCCAUGUUGUAAACAUGGUUAAUAGUCCCUUGGCAGCACAGUUAGUUCG
apparent Kd (MS2 coat protein [1]; [3]): 347 nM | apparent Kd (MS2 coat protein [1]; [4]): 531 nM

UGUAACAUGAGGAUCACCCAUGUAAGUGAUACCAGAUAAGUAGUAGUCCCUUGGCAGCAUAUUGGGCGAGUGUAUAGUCUAUACG
apparent Kd (MS2 coat protein [1]; [5]): 50.4 nM | apparent Kd (MS2 coat protein [1]; [6]): 61.1 nM

GGUGGGACUUGUGAUACCAGCCUAAUUCGAAUCGAAUUGCACAUGAGGAUCACCCAUGUCGGCCCUUGGCAGCAUGAGUAUUUAU
apparent Kd (MS2 coat protein [1]; [5]): 287 nM | apparent Kd (MS2 coat protein [1]; [6]): 20.4 nM

ACACAUGAGGAUCACCCAUGUUGCAUAGAUACCAGAUAACGUGAGAUCCCUUGGCAGCUAACUGCAUGAACUUGACAUGCAUCAU
apparent Kd (MS2 coat protein [1]; [5]): 42.4 nM | apparent Kd (MS2 coat protein [1]; [6]): 136 nM

UAUUUUGUGAUGGAUACCAGCAGAGAAAACGUUUAUCCUAACAUGAGGAUCACCCAUGUAUGCCCUUGGCAGCUGUUGUGGGAUA
apparent Kd (MS2 coat protein [1]; [3]): 30.8 nM | apparent Kd (MS2 coat protein [1]; [4]): 36.1 nM

UAACAUGAGGAUCACCCAUGUAUAGUCGAUACCAGCUCUGUCUAGAGCCCUUGGCAGCGACACUGGUAUCCAUGGGUGUGGAUAC
apparent Kd (MS2 coat protein [1]; [5]): 108 nM | apparent Kd (MS2 coat protein [1]; [6]): 56.1 nM

UUAGAUAUGACAGAUACCAGCGUGUUGUAGAACAUGAGGAUCACCCAUGUAGUGAUCGUGCGCCCUUGGCAGCUGGUAUGUUUGG
apparent Kd (MS2 coat protein [1]; [5]): 280 nM | apparent Kd (MS2 coat protein [1]; [6]): 881 nM

AUAACAUGAGGAUCACCCAUGUAAGCAGAUACCAGCUAGGAAACUAGCCCUUGGCAGCUGCAUUCCUCAUGUAGGUAUCUGCUAA
apparent Kd (MS2 coat protein [1]; [3]): 15.8 nM | apparent Kd (MS2 coat protein [1]; [4]): 62.5 nM

AAGCUGCCAAGAAGGUGAUCCAAAUGUGAUACCAGCUAGGAAACUAGCCCUUGGCAGCACAUGAGGAUCACCCAUGUAAUAAUAA
apparent Kd (MS2 coat protein [1]; [3]): 60.8 nM | apparent Kd (MS2 coat protein [1]; [4]): 182 nM

UCGUGUGUUUCGGAUACCAGUGAAAUCGAUACAUGAGGAUCACCCAUGUGAGAGGAUGUACACCCUUGGCAGCUGGCUGUAGCGG
apparent Kd (MS2 coat protein [1]; [5]): 47.9 nM | apparent Kd (MS2 coat protein [1]; [6]): 39.7 nM

CAAAACCUUACAGAUACCAGCACAUGAGGAUCACCCAUGUAUUGGACACUUCGCUCAUCGUGCCCUUGGCAGCUGUGGGACGAGG
apparent Kd (MS2 coat protein [1]; [3]): 78.7 nM | apparent Kd (MS2 coat protein [1]; [4]): 175 nM

UAUAUUGUGAUGGAUACCAGCAGAGAAAACGUUUAUCCUAACAUGAGGAUCACCCAUGUAUGCCCUUGGCAGCUGUUGUGGUAUA
apparent Kd (MS2 coat protein [1]; [4]): 44.4 nM

AUUUACAUGGUCAUAUAUAUAUCGUCAGAUACCAGACUAGAUAUUGUCCCUUGGCAGCUGUUACAUGAGGAUCACCCAUGUUAUA
apparent Kd (MS2 coat protein [1]; [3]): 230 nM | apparent Kd (MS2 coat protein [1]; [4]): 131 nM

CGCCUAGGGUAUCAGGAUAUGACGGGCAUAACAUGAGGAUCACCCAUGUAAGAGUAGUACAGUUGUCAGAAGGGAUGAUCUAGAAU
apparent Kd (MS2 coat protein [2]; [7]): 162 nM | apparent Kd (MS2 coat protein [2]; [8]): 25.5 nM

UUAUAAGCACCUGAUACCAGUAUGAACCCGUACAUGAGGAUCACCCAUGUUAAUUUCUAUUACCCUUGGCAGCAGCCUUUUUCCU
apparent Kd (MS2 coat protein [2]; [5]): 19.4 nM | apparent Kd (MS2 coat protein [2]; [6]): 17.6 nM

AUAUAGGUAGGAUAUACAAUGAAUGGGCACCGUAAAACCAUACAUGAGGAUCACCCAUGUAGAAGGACCGGAAG
apparent Kd (MS2 coat protein [2]; [9]): 7.86 nM | apparent Kd (MS2 coat protein [2]; [10]): 12.5 nM

AGCCCUCAAUCAGGAUAUGUGUGCAUCUAUUGACUUCUAACUAGACAUGAGGAUCACCCAUGUGAACAGAAGGGAUUGUAAUCA
apparent Kd (MS2 coat protein [2]; [9]): 19.9 nM | apparent Kd (MS2 coat protein [2]; [10]): 19.6 nM

GGUCAGCAGUCGGCCGCCACUAGUAUACAUGAGGAUCACCCAUGUCCCUUGCGCCUCACCGAUUUUAGGACCGGGACACUGCCUG
apparent Kd (MS2 coat protein [2]; [11]): 32.8 nM | apparent Kd (MS2 coat protein [2]; [12]): 29.3 nM

UGACCAUGCGAGAAGGCGUACAUGAGGAUCACCCAUGUUCGUAGAACAAUCGGGUAAGCAUGGCACGAGGAUAUCGCCAAUGCC
apparent Kd (MS2 coat protein [2]; [9]): 23.1 nM | apparent Kd (MS2 coat protein [2]; [10]): 93.6 nM

AAACGCUAUGCGGCCGCCACUAAGGUUGGCGUCUAUGUCGUUUAAGACAUGAGGAUCACCCAUGUUAGGACCGGGCAUGUCCGCG
apparent Kd (MS2 coat protein [2]; [11]): 21.2 nM | apparent Kd (MS2 coat protein [2]; [12]): 21.1 nM

UUUAACACCGGCAAGGAUAUUCUACAAAGAACAUGAGGAUCACCCAUGUCAACAAUCUACAUCACGAAGAAGGUGCAUCGGAUUAA
apparent Kd (MS2 coat protein [2]; [7]): 17.4 nM | apparent Kd (MS2 coat protein [2]; [8]): 9.95 nM

GGAAGCUCCUUGAGACAUGAGGAUCACCCAUGUGCCAUUCCGAGAAGGUAGACUGGACGAGAGGCUAAGGAUAUCGGCGCGCUC
apparent Kd (MS2 coat protein [2]; [9]): 16.7 nM | apparent Kd (MS2 coat protein [2]; [10]): 15.6 nM

CACGAUCGAGAAGAGUGCAACAUGAGGAUCACCCAUGUAUUCAGAAGGGCCACGACCUUAGUAGGGCAGGAUAUGAUACGAUAC
apparent Kd (MS2 coat protein [2]; [7]): 26.2 nM | apparent Kd (MS2 coat protein [2]; [8]): 19.9 nM

AAAUGGACGGCAGGAUAUGGACAAGGAAUAUUACCAGAAGGGCCCUAAUGCUCAUACAUGAGGAUCACCCAUGUUGUAAUCAAU
apparent Kd (MS2 coat protein [2]; [9]): 17.8 nM | apparent Kd (MS2 coat protein [2]; [10]): 12.7 nM

UAUAUGAAGGGAGGAUAUGACCGAGAGUAAAUGUCAGAAGGCCCGUUUCUUCACCAACGUCCGGUACAUGAGGAUCACCCAUGU
apparent Kd (MS2 coat protein [2]; [7]): 11.3 nM | apparent Kd (MS2 coat protein [2]; [8]): 8.86 nM

CUCGCUAAAGUAGGAUAUACACAGACAUGAGGAUCACCCAUGUAACGAUGAACCCUUAUUAGAUGGUAGAAGGACUCAAGGCCG
apparent Kd (MS2 coat protein [2]; [9]): 13.1 nM

AAGGCGUCAGGAUAUACGUCAUCUUCAAAUAACAUAACAAUACAUGAGGAUCACCCAUGUAGAAGGGACCAGCC
apparent Kd (MS2 coat protein [2]; [9]): 6.37 nM | apparent Kd (MS2 coat protein [2]; [10]): 6.46 nM

CUCCCUCAGUCAGGAUAUGUGUCUUCCCAACAGGACAUGAGGAUCACCCAUGUCGCAAGCAUGGGACAGAAGGGACAUGGAGCC
apparent Kd (MS2 coat protein [2]; [9]): 23.8 nM | apparent Kd (MS2 coat protein [2]; [10]): 19.6 nM

GUAACACAUGAGGAUCACCCAUGUUCCGAUACCAGUAUUGAAGAUUACCCUUGGCAGCGGGUAGGUCGGAGUGGACGGCCCGAGC
apparent Kd (MS2 coat protein [2]; [6]): 26.1 nM

CCGCCACUACAUGAGGAUCACCCAUGUGAACCGUAGAACAUGAGAAGGUGCCUAAAGCUCGAGGGCAAGGAUAUCAACCGCCGC
apparent Kd (MS2 coat protein [2]; [7]): 125 nM | apparent Kd (MS2 coat protein [2]; [8]): 97.5 nM

UGCAAAUGAUGAGAUACCAGUUCAGUUAAAUACAUGAGGAUCACCCAUGUCAGGGAACUCAACCCUUGGCAGCUCGAUGCACUCA
apparent Kd (MS2 coat protein [2]; [5]): 56.2 nM | apparent Kd (MS2 coat protein [2]; [6]): 14.9 nM

UCAGAAAGAUAGGACCUACAUGAGGAUCACCCAUGUUGCUGUAGAAGGUGCCGUGCCAUCGUGAGCAAGGAUAUACCGAUAUGG
apparent Kd (MS2 coat protein [2]; [9]): 22.6 nM | apparent Kd (MS2 coat protein [2]; [10]): 15.8 nM

GCAUGACAUGAGGAUCACCCAUGUGAAUUGUAGGAAGGAUAUAAUACUUGAUCCGCUGUCUUAGAAGGUCCAUAAU
apparent Kd (MS2 coat protein [2]; [7]): 28.6 nM | apparent Kd (MS2 coat protein [2]; [8]): 19.6 nM
